Assay results reported in paper PMC6800648 (Cell chemical biology, 2019).
Values joined by “and” are separate entries in the source; they are usually repeats but may differ in a detail not shown here. Equal values may be shown once. Square brackets hold non-standard residues; d marks the D form. Peptide text beside a SMILES is read from it. * marks the point of attachment. Lys(Me,2-norbornyl) = CN(CCCC[C@H](N)C(=O)O)C1CC2CCC1C2; Benzoyl(4-tBu) = CC(C)(C)c1ccc(C(=O)*)cc1; Lys(Et2) = CCN(CC)CCCC[C@H](N)C(=O)O

What was measured:
CDYL2 chromodomain = test: Isothermal titration calorimetry; assay type: binding; conditions: from ITC Kd values
In short: (§1)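 ITC at 25 °C in 25 mM Tris-HCl pH 7.5, 150 mM NaCl, 2 mM β-mercaptoethanol. Typically 50 µM chromodomain in cell, 0.5 mM test compound in syringe (10:1 kept). Protein quantified by Edelhoch, compound by mass. One 0.2 µl injection then 26 × 1.5 µl injections at 180 s spacing; first point discarded. Kd from one-site nonlinear least-squares fit.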

SUZ12 and H3K27me3 = test: Capture ChIP-seq in mESCs, SUZ12 and H3K27me3; assay type: cell-based, mouse
mESCs = test: CellTiter-Glo viability assay in mESCs; assay type: cell-based, mouse; conditions: 48 hr
In short: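 Mouse ES cells, 5,000 per well, exposed in technical triplicate for 48 hr at 37°C to a ten-point three-fold dilution series prepared from 50 mM DMSO stocks (0.2% DMSO final). Media-only wells served as negative controls. After equilibrating at room temperature, CellTiter-Glo was added, with 2 min shaking and 10 min settling, then luminescence read.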

CBX7 [1] = biological target: T1, CBX7 (Mus musculus, UniProt Q8VDS3); test: Polycomb in-vivo Assay; assay type: cell-based
T1 sequence (Q8VDS3 2-69 limits assumed): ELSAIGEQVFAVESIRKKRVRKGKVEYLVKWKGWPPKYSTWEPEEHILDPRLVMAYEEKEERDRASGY

CBX7 [2] = biological target: T2, CBX7 (Mus musculus, UniProt Q8VDS3); assay type: cell-based; conditions: TetOFF reporter cell line; UNC4976 compared to UNC3866 treatment
T2 sequence (Q8VDS3 1-158): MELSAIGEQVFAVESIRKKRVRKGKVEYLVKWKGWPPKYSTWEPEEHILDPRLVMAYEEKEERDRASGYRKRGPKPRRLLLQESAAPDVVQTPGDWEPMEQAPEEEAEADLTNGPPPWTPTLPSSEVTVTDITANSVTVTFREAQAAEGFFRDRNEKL

CBX7 chromodomain [3] = biological target: T3, CBX7 chromodomain (Homo sapiens, UniProt O95931); test: Fluorescence polarization; assay type: biochemical
T3 sequence (O95931 1-62): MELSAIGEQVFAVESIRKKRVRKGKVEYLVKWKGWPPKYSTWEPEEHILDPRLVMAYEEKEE
In short: (§2)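 Buffer: 25 mM Tris-HCl pH 7.4, 100 mM NaCl, 0.05% Tween-20, 2 mM DTT; 100 nM FAM-dsDNA or FAM-ANRIL-RNA; 0.2% DMSO; 30 min at RT. Compound titration: eight-point three-fold series from 100 µM with 30 µM CBX7 chromodomain. Ratio mode: CBX7 and test compound co-diluted at fixed 3:1 from 300 µM/100 µM. Polarisation normalised to a no-protein control; α fitted by the Stockton-Ehlert allosteric model.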

CBX6 chromodomain = test: Isothermal titration calorimetry; assay type: binding; conditions: from ITC Kd values
In short: as §1

CBX7 and RING1B = biological target: T4, CBX7 and RING1B (Mus musculus, UniProt Q8VDS3); test: ChIP-qPCR / ChIP-seq in mESCs; assay type: cell-based; conditions: 4 hours, 20 μM
T4 sequence (Q8VDS3 1-158): T2 sequence (Q8VDS3 1-158)
T4 sequence (Q9CQJ4 2-336 partner limits assumed): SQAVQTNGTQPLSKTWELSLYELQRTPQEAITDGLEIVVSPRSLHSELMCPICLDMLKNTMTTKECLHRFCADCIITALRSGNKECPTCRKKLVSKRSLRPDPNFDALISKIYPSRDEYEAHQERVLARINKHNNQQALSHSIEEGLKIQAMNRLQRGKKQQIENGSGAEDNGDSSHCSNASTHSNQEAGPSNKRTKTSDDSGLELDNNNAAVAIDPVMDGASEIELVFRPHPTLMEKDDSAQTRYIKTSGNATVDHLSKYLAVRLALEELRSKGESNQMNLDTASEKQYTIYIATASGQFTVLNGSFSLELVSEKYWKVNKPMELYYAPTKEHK

CBX7 chromodomain [4] = biological target: T3, CBX7 chromodomain; test: Fluorescence polarization; assay type: biochemical; conditions: for enhancement in CBX7 affinity for FAM-dsDNA: 1:3 ratio of compound to protein titration; for allosteric modulator class of oligonucleotide binding: FP data fit to the Stockton/Ehlert allosteric binding model; for α (factor of enhancement of CBX7 affinity for the DNA probe): Stockton/Ehlert allosteric binding model, 1:3 compound to CBX7, 100 nM FAM-dsDNA
In short: as §2

CBX7 chromodomain [5] = biological target: T3, CBX7 chromodomain; test: Electrophoretic mobility shift assay; assay type: biochemical; conditions: for binding to CBX7 by Coomassie stain (higher molecular weight band shifts): EMSA gel; for effect on FAM-dsDNA binding to CBX7: EMSA, 150 mM CBX7 and 100 nM FAM-dsDNA probe, 1:3 ratio of compound to CBX7
In short: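 Buffer: 25 mM Tris-HCl pH 7.4, 100 mM NaCl, 0.05% Tween-20, 2 mM DTT. Compound runs used 150 µM CBX7 with 100 nM FAM-DNA probe and 50 µM test compound (0.3% DMSO); protein-only runs used a three-fold CBX7 series. Binding 20 min on ice. Native 10% Tris-glycine gel at 100 V, 4°C, 90 min in the dark. FAM fluorescence imaged, then Coomassie-stained.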

Polycomb target genes = test: RT-qPCR mRNA expression in HEK293 cells; assay type: cell-based, human; conditions: for effect on transcription of Polycomb target genes: HEK293, 6 μM and 20 μM, 2 days
In short: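 HEK293 cells were treated with test compounds at 6 µM and 20 µM for 2 days. RNA was reverse-transcribed and Polycomb target transcripts were quantified by qPCR with ~100–150 bp amplicons.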

CBX7 chromodomain [6] = biological target: T5, CBX7 chromodomain (Homo sapiens, UniProt O95931); test: Isothermal titration calorimetry; assay type: binding; conditions: ITC
T5 sequence (O95931 8-62): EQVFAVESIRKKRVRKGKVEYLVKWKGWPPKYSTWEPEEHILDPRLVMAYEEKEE
In short: as §1

CBX2 chromodomain = test: Isothermal titration calorimetry; assay type: binding; conditions: from ITC Kd values
In short: as §1

CBX7 chromodomain [7] = conditions: ref Stuckey et al., 2016a, 2016b; cited from earlier work
[8] = Stockton/Ehlert allosteric binding model, 1:3 compound to CBX7, 100 nM FAM-ANRIL-RNA

Compound	EC50 (CBX7 [1])	CBX7 and RING1B binding at PRC1 target TSSs (CBX7 and RING1B)	enhancement in CBX7 affinity for FAM-dsDNA (CBX7 chromodomain [4])	allosteric modulator class of oligonucleotide binding (CBX7 chromodomain [4])	α (factor of enhancement of CBX7 affinity for the DNA probe) (CBX7 chromodomain [4])	binding to CBX7 by Coomassie stain (higher molecular weight band shifts) (CBX7 chromodomain [5])	effect on FAM-dsDNA binding to CBX7 (CBX7 chromodomain [5])	effect on transcription of Polycomb target genes (Polycomb target genes)	also measured
COC(=O)[C@H](CO)NC(=O)[C@H](CCCCN(C)C1CC2CCC1C2)NC(=O)[C@H](CC(C)C)NC(=O)[C@H](C)NC(=O)[C@H](Cc1ccccc1)NC(=O)c1ccc(C(C)(C)C)cc1 (stereo partly drawn) [UNC4976, methyl N^6-(bicyclo[2.2.1]heptan-2-yl)-N^2-(4-(tert-butyl)benzoyl)-L-phenylalanyl-L-alanyl-L-leucyl-N^6-methyl-L-lysyl-L-serinate] ({Benzoyl(4-tBu)}-FAL[Lys(Me,2-norbornyl)]S-OMe)	3.21 ± 0.352 µM	substantially reduced	significant enhancement	positive allosteric modulator	4.2	showed binding to CBX7	enhanced FAM-dsDNA binding	pronounced increase in transcription	selectivity for CBX4/7 over CDYL2 (CDYL2 chromodomain): 8 fold; reduction in SUZ12 binding and H3K27me3 (SUZ12 and H3K27me3): only a mild or insignificant reduction; mESC viability upon compound treatment (mESCs; at 100 μM): weak toxicity; fold more potent than UNC3866 in the CBX7 reporter cell line (CBX7 [1]; EC50 ratio versus UNC3866): ~ 14 fold and 14 fold; derepression of the GFP reporter gene / maintenance of Polycomb silencing (CBX7 [2]): enhanced; effect on CBX7 binding to FAM-ANRIL-RNA (CBX7 chromodomain [3]; 1:3 ratio of compound to protein titration): promoted enhanced CBX7 binding to RNA; α (factor of enhancement of CBX7 affinity for the RNA probe) (CBX7 chromodomain [3]; [8]): 4.0; β (ratio of FP factors between [RNA:CBX7:UNC] and [RNA:CBX7]) (CBX7 chromodomain [3]; [8]): 1.1; selectivity for CBX4/7 over CBX6 (CBX6 chromodomain): 9 fold; change of fluorescence polarization on compound titration (CBX7 chromodomain [4]; 30 μM CBX7 chromodomain, 100 nM FAM-dsDNA): increased polarization; fold higher expression than UNC3866 treatment at the same concentration (Polycomb target genes; HEK293, in some cases): 8 fold; affinity for CBX4 and CBX7 compared (CBX7 chromodomain [6]): equipotent affinity; selectivity for CBX4/7 over CBX2 (CBX2 chromodomain): 28 fold
CCN(CC)CCCC[C@H](NC(=O)[C@H](CC(C)C)NC(=O)[C@H](C)NC(=O)[C@H](Cc1ccccc1)NC(=O)c1ccc(C(C)(C)C)cc1)C(=O)N[C@@H](CO)C(=O)OC [UNC3866, methyl N^2-(4-(tert-butyl)benzoyl)-L-phenylalanyl-L-alanyl-L-leucyl-N^6,N^6-diethyl-L-lysyl-L-serinate] ({Benzoyl(4-tBu)}-FAL[Lys(Et2)]S-OMe)	41.7 ± 2.24 µM	more limited impact	negligible enhancement	silent allosteric modulator (SAM)	1.5	showed binding to CBX7	did not have any effect	either no or a mild effect	mESC viability upon compound treatment (mESCs): non-toxic; fold more potent than fragments of the endogenous H3K27me3 peptide (CBX7 chromodomain [7]): > 100 fold
